Sampled rows, rich in hits. Any-hit rate of the full collection: about 0.83%.
RGS8-Gao reg – regulators of human RGS8-Galphao interaction | P09471 | multiplexed bead flow cytometry, RGS8-Galphao binding; actives lie on both sides | response (percent of control binding), % at 10 µM | 220,000 tested, 0.34% active | AID 1423; in the data active = response below about 60% or above about 140%; inactive = in between;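 note: Galphao activated as the GDP aluminium fluoride complex binding bead-coupled RGS8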
Target sequence (P09471 whole entry, looked up): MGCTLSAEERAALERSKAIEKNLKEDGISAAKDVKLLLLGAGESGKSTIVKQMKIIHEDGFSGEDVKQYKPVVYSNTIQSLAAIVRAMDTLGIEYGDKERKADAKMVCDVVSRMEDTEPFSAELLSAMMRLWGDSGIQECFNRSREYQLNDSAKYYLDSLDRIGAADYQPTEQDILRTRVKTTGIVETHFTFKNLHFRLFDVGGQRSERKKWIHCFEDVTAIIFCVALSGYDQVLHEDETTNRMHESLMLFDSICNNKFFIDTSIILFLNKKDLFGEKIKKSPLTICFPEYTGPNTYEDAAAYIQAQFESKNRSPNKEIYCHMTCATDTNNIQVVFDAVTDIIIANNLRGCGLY
RGS7-Gao reg – regulators of human RGS7-Galphao interaction; P09471; Multiplexed bead flow cytometry, RGS7-Galphao binding; actives lie on both sides; binding response (% of control), % at 10 µM; 220,000 tested, 0.35% active; AID 1439; in the data active = binding response below about 49% or above about 150%; inconclusive = no clear call, values can overlap the other calls; inactive = in between;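 note: fluorescent Galphao held in activated GDP-AlF4 state binding bead-coupled RGS7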
RGS16-Gao HTS – RGS16-Galphao interaction regulator (human). O15492+P09471. bead-based flow cytometry RGS16-Galphao binding, fluorescence; actives lie on both sides. binding response (% of control), % at 10 µM. 220,000 tested, 0.38% active. AID 1441;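 note: Galphao activated by GDP with aluminum fluoride before binding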
Target sequence (O15492 whole entry, looked up): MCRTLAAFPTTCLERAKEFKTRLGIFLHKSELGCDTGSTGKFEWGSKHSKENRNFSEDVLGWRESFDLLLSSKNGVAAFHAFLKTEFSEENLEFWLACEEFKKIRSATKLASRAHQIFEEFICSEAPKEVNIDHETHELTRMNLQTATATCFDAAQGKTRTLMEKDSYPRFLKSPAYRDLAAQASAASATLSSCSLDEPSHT
Target sequence (P09471 whole entry, looked up): as the sequence (P09471 whole entry, looked up) above
ABCG2 inh – inhibitors of human ABCG2 transporter, ABCB1 counter-screen | IgMXP3 cells, JC-1 efflux, flow cytometry | inhibition, % at 6.6 µM | 190,000 tested, 0.1% active | AID 1325;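 active = inhibition above 80%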;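 note: 0% = DMSO and 100% = nicardipine control wells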
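test system = two drug-resistant human cell lines, ABCG2 and ABCB1 | amount = 3 million cells/mL final, two lines in 1:1 ratio | reagent = JC-1 transporter substrate | doses = one concentration, 6.6 µM final | incubation = 10 min at 25 °C | signal = flow cytometric JC-1 green MFI at 530 nm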
ABCB1 inh – human ABCB1 inhibition, ABCG2 as counter-screen; P08183; CCRF-Adr cells, JC-1 efflux, flow cytometry; inhibition, % at 6.6 µM; 190,000 tested, 0.067% active; in the data active = inhibition above about 40%;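 note: 0% = vehicle and 100% = reference inhibitor; higher value means more JC-1 retained so stronger ABCB1 efflux block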
RGS4-Gao reg – modulates binding of RGS4 to human Galphao. Multiplexed bead flow cytometry; actives lie on both sides. binding response (% of control), % at 10 µM. 220,000 tested, 0.33% active. AID 1415; in the data active = binding response below about 49% or above about 150%; inactive = in between;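 note: fluorescent Galphao activated with aluminum fluoride binding bead-coupled RGS4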
RGS-Gao – RGS4-Galphao interaction regulator (human) | shares compounds with RGS16-Gao HTS | RGS4–Galpha-o binding response, % at 10 µM | multiplexed bead flow cytometry, RGS–Galpha-o binding | AID 1504 | 1,600 tested, 99% active;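 note: fluorescently labeled Galpha-o bound to GDP with aluminium fluoride binding biotinylated RGS beads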
Biotin-avidin – interferes with biotinylated probe binding to avidin beads; shares compounds with RGS16-Gao HTS; streptavidin beads, fluorescein-biotin binding, flow cytometry; inhibition, % at 10 µM; 1,700 tested, under 10 active; AID 1783;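 active = inhibition above 50%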;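 note: median green fluorescence of gated singlet beads compared with DMSO control wells; 0% = DMSO wells and 100% = complete loss of bead fluorescence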
RGS8-Gao single – RGS8-Galphao interaction regulation, single point confirmation; shares compounds with RGS16-Gao HTS; bead-based flow cytometry RGS8-Galphao binding, fluorescence; actives lie on both sides; binding response (% of control), % at 10 µM; 1,700 tested, 3% active; in the data active = binding response below about 72% or above about 130%; inactive = in between;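 note: Galphao activated as GDP AlF4 complex before binding bead RGS8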
RGS7-Gao confirm – RGS7-Galphao interaction regulation, single point confirmation | shares compounds with RGS16-Gao HTS | bead-based flow cytometry RGS7-Galphao binding; actives lie on both sides | response (percent of control binding), % at 10 µM | 1,700 tested, 7.8% active; in the data active = response below about 75% or above about 130%; inactive = in between;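 note: fluorescent Galphao activated with GDP and aluminum fluoride binding bead-coupled RGS7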
RGS16-Gao conf – confirmation of regulators of human RGS16-Galphao interaction; shares compounds with RGS16-Gao HTS; bead-based flow cytometry, RGS16-Galphao binding; actives lie on both sides; response (% of control binding), % at 10 µM; 1,700 tested, 4% active; in the data active = response below about 74% or above about 130%; inactive = in between;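 note: Galphao activated as the GDP aluminium fluoride complex binding bead-coupled RGS16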
RGS4-Gao confirm – RGS4-Galphao interaction regulation, single point confirmation; shares compounds with RGS16-Gao HTS; RGS4-Galphao binding, multiplexed bead flow cytometry; actives lie on both sides; binding response (% of control), % at 10 µM; 1,700 tested, 4% active; in the data active = binding response below about 74% or above about 130%; inactive = in between
RGS19-Gao single – confirmation of regulators of human RGS19-Galphao interaction. 1,700 tested, 5% active. response (percent of control binding), % at 10 µM. shares compounds with RGS16-Gao HTS. bead-based flow cytometry RGS19-Galphao binding; actives lie on both sides; in the data active = response below about 50% or above about 160%; inactive = in between;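 note: 100% = no compound control and 0% = blank background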
An asterisk follows results filed as active; u = inconclusive; x = not tested or not shown; [ ] = another dose, or the depositor's remark. Unless noted, the rule behind the calls is not given here.

SMILES	RGS8-Gao reg	RGS7-Gao reg	RGS16-Gao HTS	ABCG2 inh	ABCB1 inh	RGS4-Gao reg	Biotin-avidin	RGS8-Gao single	RGS7-Gao confirm	RGS16-Gao conf	RGS4-Gao confirm	RGS19-Gao single	others
CNC(=O)C1CC(=O)N(CCCc2ccccc2)C(=Nc2ccccc2)S1 (stereo not given)	87.3	92.4	22.4*	3.1	0.1	94.0	1.3	102.3	100.6	103.7	98.5	120.2	RGS-Gao=94.0*
Cc1sc2ncnc(Sc3nnc4sc5ccccc5n34)c2c1C	110.8	129.5	291.5*[activator]	2.4	1.2	207.6*[activator]	-0.8	99.0	98.3	103.5	97.9	92.3
O=C(NCc1ccccn1)C1CCCN(Cc2cnn(-c3ccccc3)c2-n2cccc2)C1 (stereo not given)	99.8	100.9	101.3	0.5	0.5	102.0	x	x	x	x	x	x
CCOC(=O)c1ccc(NCn2c(=O)oc3ccccc32)cc1	87.8	91.7	-14.5*	15.9	10.4	96.8	-1.7	100.4	98.8	97.5	101.6	102.3	RGS-Gao=96.8*
O=C(CC1CCOCC1)Nc1ccc(Cl)c(Cl)c1	100.4	93.7	97.4	13.4	1.0	95.3	x	x	x	x	x	x
O=C(Nc1cccc(Cl)c1)NC1(C(=O)NCc2cccs2)CCCCC1	92.0	232.3*[activator]	96.5	0.8	0.2	114.5	-1.0	99.5	98.1	100.7	99.9	94.2	RGS-Gao=114.5*
CCCCN(CCCC)c1cn[nH]c(=O)c1Cl	13.2*	16.2*	9.8*	0.1	0.9	22.1*	0.4	103.6	108.6	108.7	103.1	106.6
Cc1ccc(SC(C)C(=O)Nc2ccc(S(=O)(=O)N3CCOCC3)cc2)cc1 (stereo not given)	99.8	100.0	104.9	15.8	0.7	99.3	x	x	x	x	x	x
CCN=C1S/C(=C\c2sccc2C)C(=O)N1CC	100.4	107.8	108.5	2.7	0.0	108.2	x	x	x	x	x	x
COC(=O)c1c(NC(=O)COC(=O)CCS(=O)(=O)c2ccc(C)cc2)sc(C)c1C	106.2	83.1	255.4*[activator]	10.2	1.9	92.1	0.7	104.3	138.9*[activator]	114.5	118.4	160.0*[activator]	RGS-Gao=92.1*
CCOC(=O)C1=C(C)NC(=O)NC1c1cccc(OC)c1OCc1ccccc1Cl (stereo not given)	103.8	111.2	113.6	3.5	1.5	112.2	x	x	x	x	x	x
CC1=C(C(N)=O)C(c2cccs2)n2nc(-c3cccc(C)c3)nc2N1 (stereo not given)	33.7*	30.9*	26.4	-1.9	-0.1	34.2*	0.8	99.8	100.8	98.0	97.6	91.8
COc1ccc(CCNc2c([N+](=O)[O-])c(=O)oc3ccccc23)cc1OC	100.0	98.8	104.8	3.6	1.9	97.9	x	x	x	x	x	x
COc1cc(C(=O)Nc2ccc3c(c2)CCN3C(C)=O)cc(OC)c1OC	108.9	185.9*[activator]	170.2	3.9	0.7	207.0*[activator]	0.0	107.4	112.3	111.5	105.6	117.7
O=C1CSC(=S)N1/N=C/c1ccc(Cl)c([N+](=O)[O-])c1	102.3	u	100.8	x	x	99.0	x	x	x	x	x	x
O=C(Nc1cccnc1)c1ccc(S(=O)(=O)c2ccccc2)cc1	99.3	u	98.7	3.8	-0.2	97.5	x	x	x	x	x	x
Cc1cc(C)cc(NC(=S)NCc2ccc(S(N)(=O)=O)cc2)c1	94.6	x	109.5	-0.2	-0.3	97.0	3.0	97.3	104.9	102.0	100.2	108.0
O=C(CCN1CCN(S(=O)(=O)c2ccc(Cl)cc2)CC1)Nc1ccccc1F	101.8	98.3	104.5	4.5	2.8	104.4	x	x	x	x	x	x
CCn1c(SCC(=O)N2CCCC(C)C2)nnc1-c1ccc(S(=O)(=O)N2CCN(C)CC2)cc1 (stereo not given)	x	x	x	-0.6	0.1	x	0.1	99.4	96.8	95.9	98.1	99.8
Cc1ccc(NC(=O)COC(=O)c2cc(-c3cccs3)nn2-c2ccccc2)cc1[N+](=O)[O-]	97.1	101.3	86.0	16.9	11.7	95.9	x	x	x	x	x	x
CCOC(=O)c1ccc(-n2c(CN3CCC(O)CC3)nc3ccc([N+](=O)[O-])cc3c2=O)cc1	95.4	u	95.0	2.4	0.1	100.2	x	x	x	x	x	x
O=C(O)COCC(=O)Nc1ccc(-n2nc(C(F)(F)F)cc2-c2cccs2)cc1	102.8	u	104.4	x	x	104.6	x	x	x	x	x	x
COc1ccccc1NC(=O)NS(=O)(=O)c1ccc(C)cc1	102.6	101.0	114.2	-0.1	-0.6	101.4	x	x	x	x	x	x
CC(C)C(=O)Nc1ccc(C(=O)NNC(=O)c2ccco2)cc1	105.4	106.8	109.4	-0.4	-0.1	106.1	x	x	x	x	x	x
Cc1[nH]c(=O)[nH]c(=O)c1CSCC(=O)OCC(=O)c1ccc(Br)cc1	100.0	96.5	99.1	1.0	0.2	98.5	x	x	x	x	x	x
Cc1nn(-c2cc(N3CCOCC3)ccc2[N+](=O)[O-])c(=O)c2ccccc12	99.8	161.4*[activator]	100.8	2.7	1.2	110.1	-1.9	105.7	93.3	106.3	102.3	105.2	RGS-Gao=110.1*
COC(=O)Cc1ccc(NC(=O)c2ccccc2Br)cc1	28.4*	u	24.2*	5.4	0.4	32.8*	0.2	98.5	98.3	99.7	97.5	99.0
O=C(CCc1ccccc1)NNC(=O)c1ccc(NC(=O)c2ccccc2)cc1	76.8	85.1	2.7*	23.8	-0.1	82.0	-2.0	99.1	91.3	96.5	94.0	92.4	RGS-Gao=82.0*
CN(C)c1ccnc(Oc2ccc(C(C)(C)C)cc2)c1C#N	93.6	92.2	66.9	-1.5	-4.3	92.8	x	x	x	x	x	x
Cn1c(CO)cnc1-c1ccccc1	132.4	u	150.3	x	x	151.4*[activator]	-0.5	99.6	99.1	97.2	102.4	98.7
